Measurements taken from ChEMBL document CHEMBL1152798, “Unsymmetrically disubstituted urea derivatives: a potent class of antiglycating agents” (Bioorg Med Chem, 2009).

Experiment: Antiglycation activity of compound assessed as inhibition of BSA-derived advance glycated end product formation after 7 days by spectrofluorimeter; call rule not given here
Type: physicochemical
How it was run: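 BSA (10 mg/mL) mixed with anhydrous glucose (50 mg/mL) and test sample in equal parts, in sodium phosphate buffer pH 7.4 (67 mM Na2HPO4, 3 mM sodium azide), incubated 37 °C for 7 days. Protein precipitated with TCA and centrifuged, pellet washed with 10% TCA, then redissolved in PBS. AGE fluorescence read at excitation 370 nm, emission 440 nm. % inhibition computed against glycated control (BSA + glucose + buffer).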

| IC50 | IC50 (read-out: IC50) [µM] | SMILES |
| --- | --- | --- |
| Not Active | – | Cc1ccc(C)c(NC(=O)Nc2ccccc2)c1 |
| – | 906 | Cc1cc(C)cc(NC(=O)Nc2cccc(Cl)c2)c1 |
| – | 6.6 | O=C(Nc1cccc(Cl)c1)Nc1ccccc1Br |
| Not Active | – | Cc1ccc(C)c(NC(=O)Nc2cccc(Cl)c2)c1 |
| – | 7.27 | O=C(Nc1ccccc1)Nc1cccc([N+](=O)[O-])c1 |
| Not Active | – | Cc1cccc(C)c1NC(=O)Nc1ccccc1 |
| – | 8.16 | O=C(Nc1cccc(Cl)c1)Nc1cccc(Br)c1 |
| – | 41.9 | C[C@@H]1O[C@@H](OC[C@H]2O[C@@H](Oc3c(-c4ccc(O)c(O)c4)oc4cc(O)cc(O)c4c3=O)[C@H](O)[C@@H](O)[C@@H]2O)[C@H](O)[C@H](O)[C@H]1O [RUTIN] |
| Not Active | – | Cc1cccc(NC(=O)Nc2ccccc2)c1C |
| – | 15.2 | O=C(Nc1cccc(Cl)c1)Nc1ccc(Cl)c(Cl)c1 |
| – | 408 | COc1ccc([N+](=O)[O-])cc1NC(=O)Nc1cccc(Cl)c1 |
| – | 120 | O=C(Nc1ccccc1)Nc1ccccc1Br |

The remaining lines, values behind:

| SMILES | IC50 | IC50 (read-out: IC50) [µM] |
| --- | --- | --- |
| Cc1cc(C)cc(NC(=O)Nc2ccccc2)c1 | Not Active | – |
| COc1ccc(NC(=O)Nc2cccc(Cl)c2)cc1 | – | 7.14 |
| COc1cccc(NC(=O)Nc2ccccc2)c1 | – | 229 |
| O=C(Nc1ccccc1)Nc1cccc(Br)c1 | – | 4.26 |
| Cc1cccc(C)c1NC(=O)Nc1cccc(Cl)c1 | Not Active | – |
| Cc1ccc(NC(=O)Nc2ccccc2)c(C)c1 | Not Active | – |
| O=C(Nc1ccc(Br)cc1)Nc1cccc(Cl)c1 | – | 6.4 |
| O=C(Nc1ccccc1)Nc1ccc(Br)cc1 | – | 6.1 |
| Cc1ccc(NC(=O)Nc2cccc(Cl)c2)cc1C | Not Active | – |
| COc1cccc(NC(=O)Nc2cccc(Cl)c2)c1 | – | 5.8 |
| O=C(Nc1ccccc1)Nc1ccc(Cl)c(Cl)c1 | – | 838 |
| Cc1cccc(NC(=O)Nc2cccc(Cl)c2)c1C | Not Active | – |
| COc1ccccc1NC(=O)Nc1cccc(Cl)c1 | – | 7.02 |
| COc1ccc(NC(=O)Nc2ccccc2)cc1 | – | 8.4 |
| COc1ccc([N+](=O)[O-])cc1NC(=O)Nc1ccccc1 | – | 162 |
| Cc1ccc(NC(=O)Nc2cccc(Cl)c2)c(C)c1 | Not Active | – |
| Cc1ccc(NC(=O)Nc2ccccc2)cc1C | – | 9 |
